In ChEMBL document CHEMBL1127600, “Mercaptoacyl amino acid inhibitors of atriopeptidase. 1. Structure-activity relationship studies of methionine and S-alkylcysteine derivatives” (J Med Chem, 1994):

Assays:
[1] = tested on: Rattus norvegicus; assay: In vivo potentiation of ANF induced hypotension in rat, following subcutaneous dose of 30 mg/kg; assay type: functional
Outline: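 Conscious male SHR (270–300 g) had caudal artery and jugular vein cannulae placed under ether. After at least 90 min of stabilization, ANF 103-125 or 99-126 was given as an iv bolus at a submaximal dose. 60–90 min later, drug or vehicle (0.2% aqueous methylcellulose with 20% Tris-HCl) was given sc. ANF was repeated 15 min after dosing, and the response was compared with vehicle controls. Values are means of four or more animals.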

[2] = target: T1, Angiotensin-converting enzyme (Oryctolagus cuniculus, UniProt P12822); assay: Tested in vitro for its inhibitory activity against angiotensin converting enzyme
T1 sequence (P12822 whole entry): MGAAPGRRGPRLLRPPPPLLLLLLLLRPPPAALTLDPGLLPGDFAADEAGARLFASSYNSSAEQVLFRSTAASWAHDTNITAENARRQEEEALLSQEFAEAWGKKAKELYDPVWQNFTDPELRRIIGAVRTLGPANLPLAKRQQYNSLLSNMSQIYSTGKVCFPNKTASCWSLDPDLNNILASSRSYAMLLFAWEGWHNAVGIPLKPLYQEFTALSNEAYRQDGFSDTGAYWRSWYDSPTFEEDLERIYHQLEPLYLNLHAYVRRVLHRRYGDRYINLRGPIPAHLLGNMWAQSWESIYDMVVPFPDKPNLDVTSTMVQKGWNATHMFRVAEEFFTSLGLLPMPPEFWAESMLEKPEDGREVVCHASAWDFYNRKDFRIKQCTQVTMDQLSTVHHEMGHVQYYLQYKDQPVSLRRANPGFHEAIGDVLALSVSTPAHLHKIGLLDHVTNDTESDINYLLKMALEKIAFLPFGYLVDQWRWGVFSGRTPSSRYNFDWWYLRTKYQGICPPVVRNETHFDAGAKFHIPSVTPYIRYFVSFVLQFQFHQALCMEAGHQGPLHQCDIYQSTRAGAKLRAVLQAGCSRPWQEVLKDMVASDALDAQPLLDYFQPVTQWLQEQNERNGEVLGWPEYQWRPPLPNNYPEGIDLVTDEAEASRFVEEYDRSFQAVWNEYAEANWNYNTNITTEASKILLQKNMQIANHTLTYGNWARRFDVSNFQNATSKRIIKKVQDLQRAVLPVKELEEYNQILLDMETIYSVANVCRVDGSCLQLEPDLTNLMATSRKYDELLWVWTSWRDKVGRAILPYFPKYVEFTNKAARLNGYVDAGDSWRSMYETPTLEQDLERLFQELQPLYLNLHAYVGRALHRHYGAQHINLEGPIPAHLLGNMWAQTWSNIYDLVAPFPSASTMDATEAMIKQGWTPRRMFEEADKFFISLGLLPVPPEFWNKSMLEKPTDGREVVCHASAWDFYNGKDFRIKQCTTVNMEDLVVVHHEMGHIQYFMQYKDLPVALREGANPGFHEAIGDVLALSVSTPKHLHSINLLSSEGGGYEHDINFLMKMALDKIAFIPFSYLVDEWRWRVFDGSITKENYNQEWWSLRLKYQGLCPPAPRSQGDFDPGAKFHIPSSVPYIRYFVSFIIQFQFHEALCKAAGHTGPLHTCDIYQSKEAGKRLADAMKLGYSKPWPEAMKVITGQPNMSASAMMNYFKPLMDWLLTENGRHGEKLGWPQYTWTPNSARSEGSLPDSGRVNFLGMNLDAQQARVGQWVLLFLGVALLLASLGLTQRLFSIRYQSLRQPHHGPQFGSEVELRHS

[3] = target: T2, Neprilysin (Oryctolagus cuniculus, UniProt P08049); assay: In vitro inhibitory activity against neutral endopeptidase (NEP)
T2 sequence (P08049 whole entry): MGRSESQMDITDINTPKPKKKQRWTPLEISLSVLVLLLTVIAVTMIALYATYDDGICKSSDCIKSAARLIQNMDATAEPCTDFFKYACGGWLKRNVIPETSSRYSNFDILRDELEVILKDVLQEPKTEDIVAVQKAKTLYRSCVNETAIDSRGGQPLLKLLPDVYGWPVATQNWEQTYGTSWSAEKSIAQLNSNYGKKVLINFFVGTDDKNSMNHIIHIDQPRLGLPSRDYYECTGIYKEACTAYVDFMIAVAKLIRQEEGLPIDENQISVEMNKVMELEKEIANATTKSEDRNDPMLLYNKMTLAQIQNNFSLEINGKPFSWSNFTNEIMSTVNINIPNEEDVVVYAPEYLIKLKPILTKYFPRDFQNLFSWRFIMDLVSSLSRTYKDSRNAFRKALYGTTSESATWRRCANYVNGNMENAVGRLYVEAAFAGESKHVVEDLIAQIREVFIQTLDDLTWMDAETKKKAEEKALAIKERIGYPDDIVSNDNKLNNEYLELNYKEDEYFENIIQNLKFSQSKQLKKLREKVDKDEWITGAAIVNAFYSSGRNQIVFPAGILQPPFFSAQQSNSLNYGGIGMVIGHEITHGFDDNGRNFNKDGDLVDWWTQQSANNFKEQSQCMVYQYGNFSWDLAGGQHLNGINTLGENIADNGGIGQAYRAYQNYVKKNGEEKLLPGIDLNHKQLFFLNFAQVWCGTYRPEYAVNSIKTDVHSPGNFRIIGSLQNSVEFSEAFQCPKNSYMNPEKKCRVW
Outline: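 Purified rabbit kidney NEP (EC 24.11) was the enzyme source, with [³H]Leu-enkephalin as the substrate.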

[4] = tested on: Rattus norvegicus; assay: Tested for in vivo Antihypertensive activity in DOCA rat by giving peroral dose of 30 mg/kg; assay type: functional; conditions: route oral
Outline: (§1)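 Male Sprague-Dawley rats (100–150 g) had DOCA-Na hypertension induced and were used 17–21 days later if mean BP was >150 mmHg. Rats were not fasted. Mean BP was recorded after 90-min equilibration. Dosing was sc in TRIS buffer (2 mL/kg) or po in 0.4% aqueous methylcellulose (4 mL/kg). The maximum BP fall over 4 h versus vehicle controls was taken, averaged over four or more animals.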

[5] = tested on: Rattus norvegicus; assay: Tested for in vivo Antihypertensive activity in DOCA rat by giving peroral dose of 10 mg/kg; assay type: functional; conditions: route oral; outline: as §1
[6] = tested on: Rattus norvegicus; assay: Tested for in vivo Antihypertensive activity in DOCA rat by giving subcutaneous dose of 30 mg/kg; assay type: functional; outline: as §1

| SMILES | IC50 [2] [nM] | IC50 [3] [nM] | Delta blood pressure [1] [mmHg] | Delta blood pressure [4] [mmHg] | Delta blood pressure [5] [mmHg] | Delta blood pressure [6] [mmHg] | Delta blood pressure ([1]; 30 mg/kg) [mmHg] |
| --- | --- | --- | --- | --- | --- | --- | --- |
| Cc1ccc(CSC[C@@H](NC(=O)[C@H](CS)Cc2ccc(-c3ccccc3)cc2)C(=O)O)cc1 | > 1000 | 290 | 0 |  |  |  |  |
| Cc1ccc(CSC[C@@H](NC(=O)[C@@H](CS)Cc2ccc(-c3ccccc3)cc2)C(=O)O)cc1 | 180 | 180 | 0 | 19 |  |  |  |
| Cc1ccc(CSC[C@@H](NC(=O)[C@@H](CS)Cc2ccc3ccccc3c2)C(=O)O)cc1 | 460 | > 300 | 0 |  |  |  |  |
| CSCC[C@@H](NC(=O)[C@H](CSC(C)=O)Cc1ccccc1)C(N)=O |  |  | 27 |  |  |  |  |
| CSCC[C@@H](NC(=O)C(CSC(C)=O)Cc1ccccc1)C(=O)NCCO (stereo partly drawn) |  |  | 25 |  | 24 |  |  |
| Cc1ccc(CSC[C@@H](NC(=O)[C@@H](CS)Cc2ccccc2)C(N)=O)cc1 |  | > 300 | 0 |  |  |  |  |
| CC(=O)SC[C@@H](Cc1ccccc1)C(=O)N[C@H](CSCc1ccc(C)cc1)C(N)=O |  |  | 12 |  | 29 |  |  |
| Cc1ccc(CSC[C@@H](NC(=O)[C@H](CS)Cc2ccc3ccccc3c2)C(=O)O)cc1 |  |  | 0 |  |  |  |  |
| O=C(N[C@H](CSCc1ccccc1)C(=O)O)[C@H](CS)Cc1ccc(Cl)cc1 | > 1000 | 147 | 0 |  |  |  |  |
| CSCC[C@@H](NC(=O)[C@@H](CSC(C)=O)Cc1ccccc1)C(=O)O |  |  |  |  |  | 48 |  |
| O=C(N[C@H](CSCCc1ccccc1)C(=O)O)[C@@H](CS)Cc1ccccc1 | 80 | 110 | 37 | 0 |  |  |  |
| O=C(N[C@H](CSCc1ccccc1)C(=O)O)[C@@H](CS)Cc1ccc(Cl)cc1 | 44 | 3 | 19 | 20 |  |  |  |
| CSCC[C@@H](NC(=O)[C@@H](CSC(=O)c1ccccc1)Cc1ccccc1)C(N)=O |  |  |  |  |  | 0 |  |
| COC(=O)[C@@H](CCSC)NC(=O)[C@H](CSC(C)=O)Cc1ccccc1 |  |  | 45 |  | 14 |  |  |
| Cc1ccc(CSC[C@@H](NC(=O)[C@H](CS)Cc2cccc3ccccc23)C(=O)O)cc1 | 90 | 39 | 0 |  |  |  |  |
| O=C(N[C@H](CSC(c1ccccc1)(c1ccccc1)c1ccccc1)C(=O)O)C(CS)Cc1ccccc1 (stereo partly drawn) | > 1000 | 274 | 0 |  |  |  |  |
| CCOC(=O)[C@@H](CCSC)NC(=O)C1(CSC(C)=O)CCCC1 |  |  |  |  | 27 |  |  |
| O=C(N[C@H](CSCCc1ccccc1)C(=O)O)[C@H](CS)Cc1ccccc1 | > 1000 | 133 | 23 | 38 |  |  |  |
| CSCC[C@@H](NC(=O)C(CSC(C)=O)Cc1ccccc1)C(=O)N1CCCC1 (stereo partly drawn) |  |  | 29 |  | 24 |  |  |
| O=C(N[C@@H](CSCc1ccccc1)C(=O)O)[C@@H](CS)Cc1ccccc1 | 115 | 19 | 11 |  |  |  |  |
| O=C(N[C@H](CSCc1ccccc1)C(=O)O)C(CS)Cc1ccccc1 (single isomer, unassigned) | 1250 | 14 |  | 18 |  |  | 19 |

Continued, in another order:

| IC50 [2] [nM] | IC50 [3] [nM] | SMILES | Delta blood pressure [1] [mmHg] | Delta blood pressure [4] [mmHg] | Delta blood pressure [5] [mmHg] | Delta blood pressure [6] [mmHg] | Delta blood pressure ([1]; 30 mg/kg) [mmHg] |
| --- | --- | --- | --- | --- | --- | --- | --- |
| 35 | 6.5 | CSCC[C@@H](NC(=O)[C@@H](CS)Cc1ccccc1)C(=O)O | 23 |  | 31 |  |  |
| 170 | 49 | CC(C)(C)SC[C@@H](NC(=O)[C@@H](CS)Cc1ccccc1)C(=O)O | 25 | 17 |  |  |  |
| 77 | 1.5 | CSC[C@@H](NC(=O)[C@@H](CS)Cc1ccccc1)C(=O)O | 30 | 0 |  |  |  |
| > 1000 | 541 | Cc1ccc(CSC[C@@H](NC(=O)[C@H](CS)Cc2ccccc2)C(=O)O)cc1C | 0 |  |  |  |  |
| 95 | 2 | COc1ccc(CSC[C@@H](NC(=O)[C@@H](CS)Cc2ccccc2)C(=O)O)cc1 |  | 28 |  |  |  |
| > 1000 | 76 | CSCC[C@@H](NC(=O)[C@@H](CS)Cc1ccccc1)C(N)=O | 26 |  |  |  |  |
|  | > 300 | CSCC[C@@H](NC(=O)C(CSC(C)=O)Cc1ccccc1)C(=O)N1CCOCC1 (stereo partly drawn) | 24 |  | 20 |  |  |
| > 1000 | 2.5 | CCCC(CS)C(=O)N[C@H](CCSC)C(=O)O (stereo partly drawn) |  |  |  |  |  |
| 150 | 60 | CSCC[C@@H](NC(=O)[C@@H](CS)CCc1ccccc1)C(=O)O |  |  | 18 |  |  |
|  | > 300 | CCOC(=O)CNC(=O)[C@@H](CCSC)NC(=O)C(CSC(C)=O)Cc1ccccc1 (stereo partly drawn) |  |  | 0 |  |  |
| > 1000 | 31 | CCSCC[C@@H](NC(=O)[C@H](CS)Cc1ccccc1)C(=O)O | 30 | 0 |  |  |  |
| 700 | 3.5 | CSCC[C@@H](NC(=O)C1(CS)CCCC1)C(=O)O |  |  |  | 24 |  |
| > 1000 | 3.5 | CSCC[C@@H](NC(=O)[C@H](CS)Cc1ccccc1)C(=O)O | 50 |  | 30 |  |  |
| > 1000 | 94 | CSCC[C@@H](NC(=O)[C@H](CS)Cc1ccccc1)C(N)=O |  |  |  |  |  |
| 640 | 231 | CC(C)(C)SC[C@@H](NC(=O)[C@H](CS)Cc1ccccc1)C(=O)O | 0 |  |  |  |  |
| 45 | 6.5 | CCSC[C@@H](NC(=O)C(CS)Cc1ccccc1)C(=O)O (stereo partly drawn) | 25 |  |  |  |  |
| 215 | 5 | CCSCC[C@@H](NC(=O)[C@@H](CS)Cc1ccccc1)C(=O)O | 20 |  |  |  |  |
| 1000 | > 300 | CCCC(CS)C(=O)N[C@H](CSCC)C(=O)O (stereo partly drawn) |  |  |  |  |  |
